In article PMC11474258 (RSC Advances, 2024):
≈ marks a conversion by molar mass, not a printed value. One block for each molecule: values may come before it.

Legend:
A549 cells = test: MTT cell viability assay; format: cell-based; conditions: 18 h, triplicates, CX4 alone up to 200 μM
Procedure, shortened: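 A549 cells were grown in DMEM/F12 with 10% heat-inactivated FBS and 1% penicillin/streptomycin at 37 °C, 5% CO2. They were seeded at 1×10^4 cells/well and exposed in triplicate for 18 h to a range of test compound concentrations, alone or complexed with peptide. CX4 was at most 4 mM in complexes. MTT absorbance was read at 570 nm and reported as mean ± standard error, with Tukey test (P < 0.05).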

[1] = concentrations up to 5 mM; cited from earlier work
[2] = UV-vis titration of curcumin with phenol; format: binding; conditions: isotherm at 430 nm, 1:1 model, non-linear regression
Procedure, shortened: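 Curcumin was spectroscopically titrated with phenol, which stands in for the tyrosine side chain. The binding isotherm was plotted from absorbance at 430 nm. Ka was fitted by nonlinear regression to a one-host-to-one-guest binding model.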

Solubility of curcumin = format: physicochemical; conditions: in the presence of FAM-Y4R4; absorption peak at 425 nm, curcumin standard curve
[3] = Overall binding constant of curcumin; conditions: average of fluorescence (tyrosine) and UV-vis (phenol) titration
[4] = cited from earlier work
[5] = Spectral titration of phenol with guanidine HCl; conditions: calculated from the binding isotherm of phenol with guanidine HCl

SMILES: O=S(=O)(O)c1cc2c(O)c(c1)Cc1cc(S(=O)(=O)O)cc(c1O)Cc1cc(S(=O)(=O)O)cc(c1O)Cc1cc(S(=O)(=O)O)cc(c1O)C2 [CX4, p-sulfonatocalix[4]arene]
- maximum decrease in cell viability (A549 cells): ≤ 22%
- hemolytic toxicity [1]: no hemolytic toxicity

- solubility of curcumin when bound to the tyrosines of FAM-Y4R4 (Solubility of curcumin): 0.4 µM
- overall binding constant Ka (average of the two values) [3]: 2.38e+06 M⁻¹
SMILES: COc1cc(/C=C/C(=O)CC(=O)/C=C/c2ccc(O)c(OC)c2)ccc1O [curcumin]
- Ka of curcumin to phenol [2]: 4.6e+06 M⁻¹
- solubility in water [4]: 0.03 µM (≈ 0.0111 µg/mL)

- binding energy [5]: 8.13 kcal/mol
SMILES: Cl.N=C(N)N [guanidine HCl]
